Published values pooled from the literature.
MAOB: Amine oxidase [flavin-containing] B (MAOB, Homo sapiens, UniProt P27338)

target	observed	action	technique	concentration	measurement	value	SMILES
MAOB	enzyme activity	inhibitor		1 µM	inhibition	< 5%	O=C(Nc1ccccc1Br)c1ccc2c(c1)C(=O)NC2=O
GUK1 (Homo sapiens, UniProt Q16774)	enzyme activity	substrate			Km	14.9 µM	Nc1nc2c(ncn2[C@@H]2O[C@H](COP(=O)(O)O)[C@@H](O)[C@H]2O)c(=O)[nH]1
Serine/threonine-protein kinase NLK (NLK, Homo sapiens, UniProt Q9UBE8)	binding		competition with immobilised ligand	0.5 µM	remaining binding	92%	CCCCC(=O)Nc1ccc(-c2ccc3ncn(CCC)c(=O)c3c2)cn1
Ribosomal protein S6 kinase alpha-6, N-terminal kinase domain (RPS6KA6, Homo sapiens, UniProt Q9UK32)	cell-free assay			0.1 µM	remaining signal	78%	C1=C/COCc2cc(ccc2OCCN2CCCC2)Nc2nccc(n2)-c2cccc(c2)COC/1
Lactoylglutathione lyase (GLO1, Homo sapiens, UniProt Q04760)	enzyme activity	inhibitor		1 µM	inhibition	13.6%	O=C(N[C@@H](CSCc1nc2cc([N+](=O)[O-])ccc2[nH]1)C(=O)NO)c1ccccc1
MAOB	enzyme activity	inhibitor		1 µM	inhibition	90.6%	O=C(Nc1ccc(F)c(F)c1)c1ccc2c(c1)C(=O)NC2=O
Beta-1 adrenergic receptor (ADRB1, Homo sapiens, UniProt P08588)	ligand displacement		radioligand	10 µM	inhibition	< 50%	NC/C(=C\F)COc1cccc(Cn2c(=S)[nH]c(=O)c3[nH]cnc32)c1
MAOB	enzyme activity	inhibitor		1 µM	inhibition	97.3%	O=C(Nc1ccc(F)c(Br)c1)c1ccc2c(c1)C(=O)NC2=O
Dual specificity tyrosine-phosphorylation-regulated kinase 4 (DYRK4, Homo sapiens, UniProt Q9NR20)	enzyme activity	inhibitor		0.2 µM	inhibition	4.78%	C#Cc1cc(-c2cc(Nc3nc(N[C@@H](C)c4ccc(F)cn4)ncc3Cl)n[nH]2)ccc1C=O
MAOB	enzyme activity	inhibitor		1 µM	inhibition	< 5%	O=C(Nc1cccc(F)c1)c1ccc2c(c1)C(=O)NC2=O
Phosphatidylinositol 3-kinase C2 domain-containing subunit gamma (PIK3C2G, Homo sapiens, UniProt O75747)	binding			1 µM	remaining binding	37%	COc1ccc2oc(-c3ccc4nc(N)oc4c3)c/c(=N\c3ccccc3NC(=O)CCN)c2c1
NUAK family SNF1-like kinase 2 (NUAK2, Homo sapiens, UniProt Q9H093)	binding		competition with immobilised ligand	1 µM	remaining binding	26%	Cc1cc(S(=O)(=O)N[C@H]2CC[C@H](CN3CCN(c4ccc(C5CCC(=O)NC5=O)cc4F)CC3)CC2)ccc1Nc1ncc(C(F)(F)F)c(N2CCC[C@](C)(O)C2)n1 (stereo partly drawn)
